# Compound activity deposited in PubChem BioAssay by several laboratories.
# Only some compounds are listed: those with a hit (about 3.7% of all), similar ones and a draw of the others.
# aDG glyco act: alpha-DG glycosylation activation; Pro5-aDG cells, alpha-DG glycosylation AlphaScreen (IIH6); 0% Pro5, 100% B10-LARGE cell signal; activation, % at 10 µM; 0.22% of 360,000 active;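 active = activation of at least 8% versus controls, or a plate z-score of at least 8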;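 note: Pro5 are CHO cells carrying HIG-tagged alpha-DG that lacks glycosylation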
# procasp7 counter: counter-screen: procaspase-7 (human) activation; P55210; recombinant procaspase-7, Ac-DEVD-pNA absorbance 405 nm; D23A/D198A/D206A triple mutant, cannot self-cleave; scale: DMSO 0, 5 µM enzyme 100; activation, % at 8.5 µM; 0.093% of 330,000 active; AID 463210;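 active = percent activation above the screen-wide mean plus 3 SD, cut at about 25% in these data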
# Target sequence (P55210 whole entry D23A/D198A/D206A): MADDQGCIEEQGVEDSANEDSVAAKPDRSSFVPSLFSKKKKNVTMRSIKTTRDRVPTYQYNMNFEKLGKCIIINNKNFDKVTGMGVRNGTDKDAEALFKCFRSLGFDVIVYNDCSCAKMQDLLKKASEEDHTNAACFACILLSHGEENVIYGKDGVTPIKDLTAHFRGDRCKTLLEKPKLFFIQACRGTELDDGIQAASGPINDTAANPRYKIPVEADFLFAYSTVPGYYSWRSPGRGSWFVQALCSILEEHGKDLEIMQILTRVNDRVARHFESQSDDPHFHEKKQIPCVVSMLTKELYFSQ
#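 Assay system: Uncleavable procaspase-7 mutant enzyme; Input: 2 µM procaspase-7 mutant as dispensed; Also added: DEVD-pNA substrate; Medium: Zinc-free HEPES pH 7.4 with 300 mM NaCl, 0.01% Triton X-100; Timing: 1 h compound preincubation, 2 h substrate cleavage, 25 °C; Measured by: Epi-absorbance of released pNA at 405 nm, two timepoints.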
# MPTP inh: inhibitors of mitochondrial permeability transition pore. isolated mouse mitochondria, Ca2+ swelling absorbance, 30 min. 1.4% of 360,000 active. AID 602449. inhibition, % at 10 µM;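 active = inhibition of 50% or more, scaled per plate between neutral and stimulator controls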;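 note: 0% = DMSO wells given calcium and 100% = 1 mM EGTA wells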
# NR3A LBD binder: modulates the human NR3A ligand-binding domain; 2.5% of 340,000 active; NR3A LBD differential scanning fluorimetry, Tm shift; 0% = protein alone, 100% = glycine-bound protein; Tm shift relative to glycine control, % at 25 µM;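 active = melting temperature shift of at least 10% of the positive control shift, at one fixed dose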
# procasp3 activ: activators of human procaspase-3; P42574; recombinant procaspase-3 D3A, Ac-DEVD-pNA absorbance 405 nm; activation, % at 8.5 µM; 0.11% of 330,000 active;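 active = activation above the mean of all tested compounds plus 3 SD, cut at about 21% in these data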;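 note: 0% = DMSO alone and 100% = DMSO wells spiked with extra 5 µM PC-3 D3A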
# Target sequence (P42574 whole entry D9A/D28A/D175A): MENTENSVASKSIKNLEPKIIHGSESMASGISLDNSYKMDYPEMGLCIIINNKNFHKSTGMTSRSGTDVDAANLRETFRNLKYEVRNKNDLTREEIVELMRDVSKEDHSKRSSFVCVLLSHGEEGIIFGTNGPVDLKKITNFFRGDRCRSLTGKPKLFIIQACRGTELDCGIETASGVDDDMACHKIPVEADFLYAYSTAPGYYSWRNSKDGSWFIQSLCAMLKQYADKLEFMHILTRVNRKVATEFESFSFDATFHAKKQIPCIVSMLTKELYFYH
#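 Evaluation: percent activation relative to control range; Material: Procaspase-3 D3A mutant, all three cleavage aspartates alanine; Compound: single dose, 8.5 µM nominal compound, 0.8% DMSO; Replication: one well per compound; Signal: absorbance at 405 nm, 0 and 120 min; Schedule: 1 h preincubation plus 2 h reaction at 25 °C.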
# Starred values were filed as active, the others as inactive; . = no result shown.
SMILES,aDG glyco act,procasp7 counter,MPTP inh,NR3A LBD binder,procasp3 activ
Cn1ncc2c(Nc3ccccc3Br)ncnc21,0,-7,-6,14*,-13
CCOc1ccc(-n2c(SCC(=O)Nc3ccc4c(c3)OCO4)nc3ccccc3c2=O)cc1,1,6,2,-6,-2
Fc1cccc(Cc2c(-c3ccccc3)nc3c4ccccc4ccn23)c1,1,.,2,.,.
CCCn1nc(C(=O)Nc2cc(S(=O)(=O)Nc3ccc(OC)cc3)ccc2O)c2ccccc2c1=O,0,6,6,27*,0
CCCCOc1ccc(-c2c(C#N)c(N)nc(SCC(N)=O)c2C#N)cc1,1,-4,2,17*,3
Cc1ccc(N=Nc2c(N)n[nH]c2N)cc1,0,4,0,-2,6
COc1ccc(Cl)cc1NC(=O)CSc1nnc(C2CC2)n1C,0,5,0,-3,-1
COCCCNc1nc(-c2ccc(Cl)cc2)nc2ccccc12,0,-2,2,12*,-9
CCCS(=O)(=O)NC(=O)C1(C)CCN(C(=O)c2cncc(Br)c2)C1 (configuration not stated),0,.,0,.,.
CCc1cc(C(=O)N2CCCC(CNC(=O)c3ccc(-c4ccccc4)cc3)C2)no1 (configuration not stated),0,4,1,1,-2
CCN(CC)C(=O)C1=C(C)N(Cc2ccc(F)cc2)C(=O)C(CC(=O)NCc2ccco2)C1 (configuration not stated),0,.,-1,.,.
O=c1cc(O)c2ccc(O)cc2o1,0,-4,-2,-2,5
O=C(c1ccc(NS(=O)(=O)c2cccs2)cc1)N1CCCCC1,0,-3,4,3,5
O=C(CN1CCCCC1)Nc1nc(-c2ccccc2)cs1,0,-10,0,9,3
O=C(Nc1cccc(Cl)c1)c1nc[nH]c1C(=O)NCc1ccccc1,0,-11,2,17*,0
COc1ccc(S(=O)(=O)N(C)C[C@H]2Oc3c(NC(=O)Nc4ccc(C(F)(F)F)cc4)cccc3C(=O)N([C@H](C)CO)C[C@@H]2C)cc1,2,-2,0,11*,5
CCc1nnc(NC(=O)c2sc3nc4cc(C)ccc4cc3c2N)s1,0,4,4,20*,-6
COC(=O)CNC(c1ccccc1)c1cc(Br)ccc1NS(=O)(=O)c1ccccc1 (configuration not stated),0,2,0,-1,2
O=C(Nc1ccc(S(=O)(=O)NC2=NCCCCC2)cc1)c1cccc(OC(F)F)c1,0,.,0,.,.
O=C(N/N=C/c1cccs1)c1cccc(S(=O)(=O)Nc2ccc(Cl)cc2)c1,0,-6,10,28*,-2
COc1ccc(NC(=O)c2ccc(S(=O)(=O)N(C)C)cc2)cc1OC,0,-2,1,20*,-1
CN(c1ccc(C(=O)NC2CCCCC2)cc1)S(=O)(=O)c1ccccc1,0,4,1,1,0
CCC(=O)NC(=S)Nc1ccc(NC(=O)c2ccc(OC)cc2)cc1,0,-4,3,-4,-4
O=C(NC(Cc1c[nH]c2ccccc12)C(=O)Nc1ccc(OC(F)(F)F)cc1)c1cccs1 (configuration not stated),2,-6,14,33*,-11
COC(=O)CCCn1cc(CN2CC(N3CCN(Cc4ccccc4F)CC3)CS2(=O)=O)nn1 (configuration not stated),0,.,1,.,.
SMILES,aDG glyco act,procasp7 counter,MPTP inh,NR3A LBD binder,procasp3 activ
COCCNC(=S)N/N=C(\C)c1cccc(C(F)(F)F)c1,0,2,0,52*,-4
CC(=O)Nc1cccc(NC(=O)CSc2nccn2Cc2ccco2)c1,0,5,0,14*,3
CC1(C)COC(c2ccc3c(c2)OCO3)OC1,0,.,-2,11*,.
CC[C@@H]1C(c2ccc(F)cc2)=NN(c2ccc(Br)cc2)[C@H]1C(=O)N1CCOC1=O,0,7,-3,19*,-1
Cc1ccc(-c2n[nH]c(=S)n2/N=C/c2sccc2C)cc1,0,-6,3,15*,-2
CN(CC(=O)NC1CC(C)(C)NC(C)(C)C1)S(=O)(=O)c1ccc(Br)cc1,0,3,-1,13*,2
COC(=O)[C@@H](NCc1ccc(OC)c(B(O)O)c1)C(C)C,0,.,2,0,.
CC1(C)CC(CC(=O)NC(=S)Nc2ccc([N+](=O)[O-])cc2)C(=O)O1 (configuration not stated),0,5,2,10*,-3
COc1ccc(-c2cn[nH]c2-c2ccc(OCc3ccccc3)cc2O)cc1,0,-1,6,12*,2
Cc1cccc(C)c1NC(=O)C1(C)CN(S(C)(=O)=O)CC(=O)N1CC(F)(F)F (configuration not stated),0,.,0,.,.
COc1ccc(NC(=O)Nc2ccc(OCC(=O)N3CCOCC3)cc2)cc1OC,0,-4,-1,11*,-1
Cc1cccc(N=Nc2c(N)n[nH]c2-c2ccc(Cl)cc2)c1,0,12,5,34*,-13
O=C1c2ccccc2C(c2nnnn2-c2ccc3c(c2)OCCO3)N1Cc1cccc(F)c1 (configuration not stated),0,.,1,.,.
Cc1[nH]c2ccccc2c1/C=N/NC(=O)c1cc(-c2ccncc2)nc2ccccc12,0,-2,0,7,2
O=C(NNC(=O)c1ccccc1O)c1cc2ccccc2o1,0,-7,1,-6,-6
O=C(/C=C/c1cccc([N+](=O)[O-])c1)Nc1cccc(NC(=O)c2ccco2)c1,0,-4,-24,27*,-3
CCOC(=O)C1=CN(Cc2ccco2)S(=O)(=O)N(CC)C1c1ccc(C(F)(F)F)cc1 (configuration not stated),0,-8,-2,3,-10
Cc1ccc(-c2ccnc(-c3ccc(O)cc3)n2)cc1,1,-5,1,-11,2
O=C(C[n+]1ccc(-c2nnc3n2CCC3)cc1)c1ccc(Cl)cc1,0,4,-3,-11,4
O=C(OC(C(=O)Nc1ccc(Cl)c(C(F)(F)F)c1)c1ccccc1)C1=COCCO1 (configuration not stated),0,-3,25,13*,-4
O=C(N/N=C/c1ccc(Br)s1)c1c[nH]c2ccccc12,0,-2,2,25*,2
CN1C(C)(C)CC(=NO)CC1(C)C,0,.,0,1,.
Cc1cc(S(=O)(=O)N2CCCC2C(=O)N2CCOCC2)c(C)cc1Cl (configuration not stated),0,-3,2,58*,5
CC(=O)Nc1ccc(Nc2nc(-c3ccccc3)nc3ccccc23)cc1,0,-5,2,12*,-1
OCCNc1nc2nonc2nc1NCCO,0,4,1,-3,0
COC(=O)c1ccc(CNC(=O)C(C)N=C2NS(=O)(=O)c3ccccc32)cc1 (configuration not stated),0,.,-3,0,.
O=[N+]([O-])c1ccc(N/N=C/c2cn(-c3ccccc3)nc2-c2ccccc2)cc1,-1,-15,13,41*,-18
O=C(Nc1ccc(Cl)cc1)Nc1ccc2c(c1)OCO2,0,-12,33,2,1
